Assay results reported in ChEMBL document CHEMBL3763025, “Synthesis of novel diflunisal hydrazide-hydrazones as anti-hepatitis C virus agents and hepatocellular carcinoma inhibitors” (Eur J Med Chem, 2016).
Activity calls are given as the source filed them. The calls are words filed in the database; no cut-off is given here.

Experiments:
[1] = Cytotoxicity against human Huh7.5 cells assessed as cell viability after 42 hrs by MTS assay; format: cell-based, Huh-7
In short: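 CC50 measured in parental Huh7.5 cells using the colorimetric MTS assay, with equal amounts of DMSO as control. Mean of three independent experiments with standard deviation.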

Hepatitis C virus [2] = assay: Antiviral activity against HCV genotype 2a infected in Huh7.5 FGR-JC1-Rluc2A cells assessed as inhibition of viral replication at 50 uM after 42 hrs by MTS assay relative to control; format: functional; settings: Hepacivirus hominis, Huh7.5, 42 h, in the assay text read “Renilla luciferase reporter assay” for “MTS assay”
In short: (§1)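 Replicon reporter cells (Huh7/Rep-Feo1b or Huh7.5-FGR-JC1-Rluc2A) grown in DMEM with 10% fetal calf serum and 0.5 mg/mL G418 at 37°C, 5% CO2. Seeded at 1x10^4 per well, compound added 8 h after seeding at 50 µM for 42 h. Luciferase signal expressed relative to equivalent DMSO-treated controls. Average of three independent experiments.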

Hepatitis C virus [3] = assay: Antiviral activity against HCV genotype 1b infected in Huh7/Rep-Feo1b cells assessed as inhibition of viral replication at 50 uM after 42 hrs by MTS assay relative to control; format: functional, Hepacivirus hominis; settings: Huh-7, 42 h; in short: as §1
Hepacivirus hominis = assay: Inhibition of HCV NS5B RNA dependent RNA polymerase using UTP/[alpha-32P]UTP as substrate at 50 uM after 1 hr by liquid scintillation counter analysis
[4] = Cytotoxicity against human HuH7 cells assessed as inhibition of cell proliferation after 72 hrs by sulforhodamine B assay; format: functional, cell-based, Huh-7
In short: (§2)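 Liver cancer cells grown in DMEM or RPMI with 10% FCS, 2 mM L-glutamine and penicillin/streptomycin at 37°C, 5% CO2. Plated at 1000-3000 cells per well for 24 h, then exposed to 2.5–40 µM for 72 h. Cells TCA-fixed, stained with 0.4% sulforhodamine B in 1% acetic acid, dye solubilized in 10 mM Tris base, absorbance read at 515 nm. Normalized to DMSO, triplicate.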

HepG2 = assay: Cytotoxicity against human HepG2 cells assessed as inhibition of cell proliferation after 72 hrs by sulforhodamine B assay; format: functional, cell-based; in short: as §2
[5] = Cytotoxicity against human Hep3B cells assessed as inhibition of cell proliferation after 72 hrs by sulforhodamine B assay; format: functional, cell-based, Hep 3B2; in short: as §2
[6] = Cytotoxicity against human Mahlavu cells assessed as inhibition of cell proliferation after 72 hrs by sulforhodamine B assay; format: functional, cell-based; in short: as §2
[7] = Cytotoxicity against human FOCUS cells assessed as inhibition of cell proliferation after 72 hrs by sulforhodamine B assay; format: functional, cell-based; in short: as §2
[8] = Cytotoxicity against human SNU475 cells assessed as inhibition of cell proliferation after 72 hrs by sulforhodamine B assay; format: functional, cell-based, SNU-475; in short: as §2
Huh-7 [9] = assay: Induction of apoptosis in human HuH7 cells assessed as nuclear condensation at IC50 after 72 hrs by hoechst 33258 staining based fluorescence microscopy; format: functional, cell-based
Huh-7 [10] = assay: Induction of apoptosis in human HuH7 cells assessed as DNA fragmentation at IC50 after 72 hrs by hoechst 33258 staining based fluorescence microscopy; format: functional, cell-based
Hepatitis C virus [11] = assay: Antiviral activity against HCV genotype 1b infected in Huh7/Rep-Feo1b cells assessed as inhibition of viral replication after 42 hrs by MTS assay; format: functional, organism-based, Hepacivirus hominis; settings: Huh-7, 42 h
In short: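 Huh7/Rep-Feo1b replicon reporter cells kept in DMEM with 10% fetal calf serum and 0.5 mg/mL G418 at 37°C, 5% CO2. Cells seeded at 1x10^4 per well, dosed 8 h later and incubated 42 h with DMSO as control. Luciferase signal read relative to DMSO. EC50 derived from dose-response curves at 8-10 concentrations, mean of three independent experiments with standard deviation.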

[12] = Selectivity index, ratio of CC50 for human Huh7.5 cells to EC50 for HCV genotype 1b infected in Huh7/Rep-Feo1b cells; set-up: species or system Huh-7
In short: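 Selectivity index taken as the ratio of CC50 (MTS assay, parental Huh7.5 cells) to EC50 (dose-response curves at 8-10 concentrations, Huh7/Rep-Feo1b luciferase replicon, 42 h treatment).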

[13] = Cell cycle arrest in human Mahlavu cells assessed as accumulation at subG1/G0 phase at IC50 after 72 hrs by propidium iodide staining-based Muse cell cycle analyzer; format: functional
Huh-7 [14] = assay: Induction of apoptosis in human HuH7 cells assessed as cleavage of PARP protein at IC50 after 72 hrs by Western blot analysis; format: functional, cell-based
In short: (§3)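 Cells plated in 100 mm dishes. […] Western blot probed with anti-PARP to detect cleaved PARP, with β-actin as loading control.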

Mahlavu = assay: Induction of apoptosis in human Mahlavu cells assessed as cleavage of PARP protein at IC50 after 72 hrs by Western blot analysis; format: functional, cell-based; in short: as §3

SMILES	inhibition (Hepacivirus hominis)	CC50 at 42 h [1] [µM]	inhibition at 50 µM (Hepatitis C virus [2]) [%]	inhibition at 50 µM (Hepatitis C virus [3]) [%]	EC50 (Hepatitis C virus [11]) [µM]	Ratio CC50/EC50 [12]	further results
O=C(N/N=C/c1ccncc1)c1cc(-c2ccc(F)cc2F)ccc1O	7%	> 50	23	33			
Cc1ccc(/C=N/NC(=O)c2cc(-c3ccc(F)cc3F)ccc2O)s1	8%	> 50	95	64			
O=C(N/N=C/c1cccc(Oc2ccccc2)c1)c1cc(-c2ccc(F)cc2F)ccc1O	14%	< 50	99	92			
O=C(N/N=C/c1ccc2ccccc2c1)c1cc(-c2ccc(F)cc2F)ccc1O	inactive	> 100	58	65			
O=C(O)c1cc(-c2ccc(F)cc2F)ccc1O [DIFLUNISAL]							IC50 ([4]; huh-7): Not Active; IC50 (HepG2; hepg2): Not Active; IC50 ([5]; hep 3b2): Not Active; IC50 [6]: 51.7 µM; IC50 [7]: 29.8 µM; IC50 ([8]; snu-475): Not Active; Activity (Huh-7 [9]): inactive; Activity (Huh-7 [10]): inactive
O=C(N/N=C/c1cccc2ccccc12)c1cc(-c2ccc(F)cc2F)ccc1O	inactive	> 200	70	79	16.5	>6.1	
O=C(N/N=C/c1ccccc1Cl)c1cc(-c2ccc(F)cc2F)ccc1O	7%	< 50	78	90			
O=C(N/N=C/c1ccc(Cl)c(Cl)c1)c1cc(-c2ccc(F)cc2F)ccc1O	inactive	< 50	95	66			
N#Cc1ccc(/C=N/NC(=O)c2cc(-c3ccc(F)cc3F)ccc2O)cc1	inactive	> 200	82	77	11.8	>16.9	
O=C(N/N=C/c1ccccn1)c1cc(-c2ccc(F)cc2F)ccc1O	inactive	> 100	90	79	3.9	>25.6	IC50 ([4]; Homo sapiens, Huh-7, 72 h, read-out: IC50): 10 µM; IC50 (HepG2; Homo sapiens, HepG2, 72 h, read-out: IC50): 10.3 µM; IC50 ([5]; Homo sapiens, Hep3B, 72 h, read-out: IC50): 16.2 µM; IC50 [6]: 4.74 µM; IC50 [7]: 9.29 µM; IC50 ([8]; Homo sapiens, SNU-475, 72 h, read-out: IC50): 8.33 µM; Activity (Huh-7 [9]): Active; Activity (Huh-7 [10]): Active; Activity [13]: Active; Activity (Huh-7 [14]): inactive; Activity (Mahlavu): Active
CCc1ccc(/C=N/NC(=O)c2cc(-c3ccc(F)cc3F)ccc2O)s1	inactive	> 50	96	65			
O=C(N/N=C/c1ccc(C(F)(F)F)cc1)c1cc(-c2ccc(F)cc2F)ccc1O	12%	< 50	99	86			
O=C(N/N=C/c1ccc2c(c1)OC(F)(F)O2)c1cc(-c2ccc(F)cc2F)ccc1O	inactive	< 50	95	65			
O=C(N/N=C/c1cccnc1)c1cc(-c2ccc(F)cc2F)ccc1O	8%	> 200	88	83	8.1	>24.7	

The next lines start with results.

inhibition (Hepacivirus hominis)	SMILES	CC50 at 42 h [1] [µM]	inhibition at 50 µM (Hepatitis C virus [2]) [%]	inhibition at 50 µM (Hepatitis C virus [3]) [%]	EC50 (Hepatitis C virus [11]) [µM]	Ratio CC50/EC50 [12]	further results
18%	O=C(N/N=C/c1cccc(C(F)(F)F)c1)c1cc(-c2ccc(F)cc2F)ccc1O	< 50	99	87			
inactive	O=C(N/N=C/c1c(F)cccc1F)c1cc(-c2ccc(F)cc2F)ccc1O	> 100	72	69			
inactive	O=C(N/N=C/c1c(Cl)cccc1Cl)c1cc(-c2ccc(F)cc2F)ccc1O	< 50	96	72			
17%	O=C(N/N=C/c1cccs1)c1cc(-c2ccc(F)cc2F)ccc1O	> 50	98	91	15.6	>3.2	
9%	O=C(N/N=C/c1cccc(Br)c1)c1cc(-c2ccc(F)cc2F)ccc1O	< 50	92	81			
11%	O=C(N/N=C/c1c(F)cccc1Cl)c1cc(-c2ccc(F)cc2F)ccc1O	> 50	74	83	3.9	>12.8	
